Compound activity from PubChem BioAssay.
NPY Y1 blocker = NPY-Y1 receptor antagonists, primary screen, cell-based. Neuropeptide Y receptor type 1 (Homo sapiens), P25929. HEK293-CNG Y1 cells, membrane potential fluorescence; NPY at EC95, then isoproterenol. inhibition, % at 3.6 µM. hit rate 1% among 200,000;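 active = inhibition above the campaign mean inhibition of all tested compounds plus 3 SD, cut at about 20% in these data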
Target sequence (P25929 whole entry, looked up): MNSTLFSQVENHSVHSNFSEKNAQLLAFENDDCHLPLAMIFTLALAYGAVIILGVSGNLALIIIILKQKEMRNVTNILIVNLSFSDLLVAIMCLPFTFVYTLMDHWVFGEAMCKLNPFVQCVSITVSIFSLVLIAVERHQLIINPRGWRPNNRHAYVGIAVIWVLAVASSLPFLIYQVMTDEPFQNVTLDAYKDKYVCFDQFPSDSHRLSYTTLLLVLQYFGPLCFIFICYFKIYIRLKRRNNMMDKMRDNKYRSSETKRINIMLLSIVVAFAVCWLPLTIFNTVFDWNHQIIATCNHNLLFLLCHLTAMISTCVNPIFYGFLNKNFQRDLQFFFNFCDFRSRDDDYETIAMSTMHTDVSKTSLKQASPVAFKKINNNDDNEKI
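Material: HEK293 Y1/CNG channel cell line | Also added: NPY (25 nM), isoproterenol (1 µM), Ro 20-1724 (25 µM) | Compound: One concentration, 3.6 µM, in 0.4% DMSO | Schedule: 3 h dye uptake, 1 h room-temperature compound, 45 min post-isoproterenol | Signal: Membrane-potential fluorescent dye readout | Read-out: % inhibition of NPY effect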
NPY-Y1 PAM-ag = NPY-Y1 receptor potentiators or agonists, primary screen, cell-based; NPY-Y1 expressing cells, potentiator/agonist activation; activation, % at 3.6 µM; hit rate 0.37% among 220,000; in the data active = activation above about 33%, passing the limit was not always enough;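 note: cells stimulated with NPY at EC10 then isoproterenol at EC100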
NPY2 pot ag = NPY-Y2 potentiators or agonists, primary screen, cell-based | cells expressing NPY-Y2, potentiator/agonist read-out | activation, % at 3.6 µM | hit rate 0.45% among 220,000; in the data active = activation above about 27%;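 note: cells stimulated with NPY near EC25 plus isoproterenol at EC100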
NPY-Y2 antag = NPY-Y2 receptor antagonists, primary screen, cell-based; NPY-Y2 expressing cells, antagonist mode; Neuropeptide Y receptor type 2 (Homo sapiens), P49146; hit rate 0.99% among 140,000; inhibition, % at 2.7 µM
NPY1 antag conf = NPY-Y1 receptor antagonists, retest of hits, confirmation, HEK293-CNG cells, membrane potential fluorescence, triplicate; cAMP; NPY challenge against isoproterenol-raised cAMP; shares compounds with NPY Y1 blocker; AID 1254, 2008; hit rate 21% among 1,200; inhibition, % at 3.6 µM; in the data active = inhibition above about 20%
NPY2 antag ctr = NPY-Y2 receptor antagonists, selectivity check, confirmation, counter-screen for NPY-Y1 antagonist project, HEK293-CNG cells, membrane potential fluorescence, triplicate; shares compounds with NPY Y1 blocker; antagonism; cells given NPY, then isoproterenol; inhibition, % at 3.6 µM; hit rate 28% among 1,200; AID 1255, 2008
Large screens that a line does not name were inactive (follow-up assays come after a bar, where shown). Rows were chosen to be rich in hits. Some 1.8% of all compounds tested hit in one or more screens of this group. Cut-off read from the data, not from the text of the source, unless noted: active = inhibition above about 17%; inactive = the rest.

O=C(c1cc2ccccc2o1)N(C1CC1)C1(C(=O)Nc2ccccc2)CCCC1	none (no result: NPY-Y2 antag)
CCCCC(O)(CCCC)C(=O)NN(C(=O)OC)c1ccccc1	NPY Y1 blocker 26 | NPY1 antag conf 25 | NPY2 antag ctr inactive
CCOc1ccc(S(=O)(=O)Nc2cc(OC)ccc2OC)cc1	NPY Y1 blocker 27.4 | NPY1 antag conf inactive | NPY2 antag ctr inactive
COc1ccc(OC)c(NS(=O)(=O)c2ccc(N3CCCC3=O)cc2)c1	NPY Y1 blocker 44.1 | NPY1 antag conf inactive | NPY2 antag ctr inactive
CCc1ccc(/C=C\C(=O)N2CCc3ccccc3C2)cc1	NPY Y1 blocker 21 | NPY1 antag conf inactive | NPY2 antag ctr inactive
O=C(NC1CCCCC1)C(c1ccncc1)N(Cc1ccc2c(c1)OCO2)C(=O)C(F)(F)F (centres undefined)	NPY Y1 blocker 21 | NPY1 antag conf inactive | NPY2 antag ctr inactive
Cc1ccccc1N1CCN(c2ncnc3c2cnn3Cc2ccc(Cl)cc2)CC1	NPY Y1 blocker 29 | NPY1 antag conf inactive | NPY2 antag ctr 17
CC(=O)Nc1ccc(C(F)(F)F)cc1Cl	none (no result: NPY Y1 blocker, NPY-Y2 antag)
O=C(O)C1CCC(Cn2c(SCc3cc(=O)n4cc(Br)ccc4n3)nc3ccsc3c2=O)CC1 (centres undefined)	NPY Y1 blocker 26.0 (no result: NPY-Y2 antag) | NPY1 antag conf 80.5 | NPY2 antag ctr 87.2
COc1cccc(OCc2nc3ncc(Br)cc3[nH]2)c1	NPY Y1 blocker 23.9 | NPY1 antag conf inactive | NPY2 antag ctr inactive
CC(=O)Nc1ccc(OC(F)(F)C(F)F)c(NC(C)=O)c1	none
C/C(=N\Nc1ccc([N+](=O)[O-])cc1)c1ccc(C#N)cc1	none (no result: NPY Y1 blocker, NPY-Y2 antag)
O=C(NC1CCCCC1)C(c1ccc(F)cc1)N(Cc1ccco1)C(=O)CN1C(=O)c2ccccc2S1(=O)=O (centres undefined)	none
CC(C)CCNc1nc(-c2ccco2)c2c(c1C#N)CCCC2	NPY Y1 blocker 22 | NPY1 antag conf inactive | NPY2 antag ctr inactive
Cc1nn(-c2ccccc2)c(Oc2ccc(F)cc2)c1/C=N/n1cnnc1	NPY Y1 blocker 20 | NPY1 antag conf inactive | NPY2 antag ctr inactive
O=C(Nc1ccccc1)C1CC2CCCC(C1)C2=O (centres undefined)	none
Cc1ccc(-n2nc(C)c3c2OC(N)=C(C#N)C3c2ccncc2)cc1 (centres undefined)	NPY Y1 blocker 23.5 | NPY1 antag conf inactive | NPY2 antag ctr inactive
Cc1cc(C)cc(NC(=O)CSc2cc(C(=O)c3nccn3C)c3ccccc3n2)c1	none
CCN(CC)CCOC(=O)/C=C/c1ccccc1OC	NPY Y1 blocker 21 | NPY1 antag conf inactive | NPY2 antag ctr inactive
S=C(N/N=C/c1ccccc1Cl)Nc1cccc(Cl)c1Cl	none (no result: NPY Y1 blocker, NPY-Y2 antag)
CCOC(=O)c1c(CSc2ccccc2)n(C)c2ccc(O)c(CN3CCOCC3)c12	NPY Y1 blocker 38.5 (no result: NPY-Y2 antag) | NPY1 antag conf 30.2 | NPY2 antag ctr inactive
Cc1ccc(-n2cc(CN3CCN(Cc4nccn4C)CC3)c(-c3ccc(F)cc3)n2)cc1	NPY Y1 blocker 31.0 (no result: NPY-Y2 antag) | NPY1 antag conf inactive | NPY2 antag ctr 18.7
COc1cc(C)c(C)cc1S(=O)(=O)N1CCN(Cc2ccc3c(c2)OCO3)CC1	NPY Y1 blocker 24 | NPY1 antag conf inactive | NPY2 antag ctr inactive
COc1ccc(-c2cc(C(=O)Nc3ccccc3N3CCOCC3)c3ccccc3n2)cc1OC	NPY Y1 blocker 30 (no result: NPY-Y2 antag) | NPY1 antag conf inactive | NPY2 antag ctr inactive
COc1ccc(/C=C\C(=O)c2c(O)ccc3c(C)cc(=O)oc23)cc1	none
COC(=O)c1ccc(COc2ccccc2/C=N/O)o1	none (no result: NPY Y1 blocker, NPY-Y2 antag)
Cc1ccc(C(=O)CSc2ccc(-c3cccnc3)nn2)cc1	none (no result: NPY-Y2 antag)
COc1cc(-c2[nH]ncc2CN2CCN(Cc3cccs3)CC2)cc(OC)c1OC	none (no result: NPY-Y2 antag)
O=C1CCCC/C1=C/Nc1cccc(C(F)(F)F)c1	none (no result: NPY-Y2 antag)
